Assays:
Assay type in all cases: functional
Staphylococcus aureus [1] = test: Bactericidal activity against methicillin-resistant Staphylococcus aureus 97-115 preincubated for 1 min before addition of growth medium measured after 40 to 48 hrs
Procedure, shortened: (§1)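 Read-out is the minimal bactericidal concentration (MBC), taken after 1, 3 and 5 min contact of compound with the test organism.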

Pseudomonas aeruginosa [2] = test: Antibacterial activity against Pseudomonas aeruginosa PAO1
Procedure, shortened: (§2)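 Value is the minimal inhibitory concentration (MIC) against the test organism, read after 24 h of incubation.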

Staphylococcus aureus [3] = test: Bactericidal activity against methicillin-resistant Staphylococcus aureus KM 97-108 preincubated for 3 mins before addition of growth medium measured after 40 to 48 hrs; procedure, shortened: as §1
Staphylococcus aureus [4] = test: Bactericidal activity against methicillin-resistant Staphylococcus aureus 97-53 preincubated for 5 mins before addition of growth medium measured after 40 to 48 hrs; procedure, shortened: as §1
Staphylococcus aureus [5] = test: Antibacterial activity against Staphylococcus aureus 209PJC after 24 hrs; procedure, shortened: as §2
Escherichia coli [6] = test: Bactericidal activity against Escherichia coli NIHJ JC-2 preincubated for 1 min before addition of growth medium measured after 40 to 48 hrs
Staphylococcus aureus [7] = test: Bactericidal activity against methicillin-resistant Staphylococcus aureus 97-115 preincubated for 5 mins before addition of growth medium measured after 40 to 48 hrs; procedure, shortened: as §1
Pseudomonas aeruginosa [8] = test: Bactericidal activity against Pseudomonas aeruginosa PAO1 preincubated for 5 mins before addition of growth medium measured after 40 to 48 hrs
Pseudomonas aeruginosa [9] = test: Bactericidal activity against Pseudomonas aeruginosa 12 preincubated for 1 min before addition of growth medium measured after 40 to 48 hrs
Pseudomonas aeruginosa [10] = test: Bactericidal activity against Pseudomonas aeruginosa PAO1 preincubated for 3 mins before addition of growth medium measured after 40 to 48 hrs
Staphylococcus aureus [11] = test: Bactericidal activity against Staphylococcus aureus 209PJC preincubated for 1 min before addition of growth medium measured after 40 to 48 hrs
Staphylococcus aureus [12] = test: Bactericidal activity against methicillin-resistant Staphylococcus aureus 97-115 preincubated for 3 mins before addition of growth medium measured after 40 to 48 hrs; procedure, shortened: as §1
Enterococcus [13] = test: Bactericidal activity against vancomycin-resistant Enterococcus 49 preincubated for 1 min before addition of growth medium measured after 40 to 48 hrs; procedure, shortened: as §1
Staphylococcus aureus [14] = test: Bactericidal activity against methicillin-resistant Staphylococcus aureus 97-53 preincubated for 1 min before addition of growth medium measured after 40 to 48 hrs; procedure, shortened: as §1
Escherichia coli [15] = test: Bactericidal activity against Escherichia coli NIHJ JC-2 preincubated for 5 mins before addition of growth medium measured after 40 to 48 hrs
Staphylococcus aureus [16] = test: Bactericidal activity against methicillin-resistant Staphylococcus aureus KM 97-108 preincubated for 5 mins before addition of growth medium measured after 40 to 48 hrs; procedure, shortened: as §1
Pseudomonas aeruginosa [17] = test: Bactericidal activity against Pseudomonas aeruginosa 12 preincubated for 5 mins before addition of growth medium measured after 40 to 48 hrs
Enterococcus [18] = test: Bactericidal activity against vancomycin-resistant Enterococcus 49 preincubated for 5 mins before addition of growth medium measured after 40 to 48 hrs; procedure, shortened: as §1
Pseudomonas aeruginosa [19] = test: Bactericidal activity against Pseudomonas aeruginosa PAO1 preincubated for 1 min before addition of growth medium measured after 40 to 48 hrs
Enterococcus [20] = test: Bactericidal activity against vancomycin-resistant Enterococcus 49 preincubated for 3 mins before addition of growth medium measured after 40 to 48 hrs; procedure, shortened: as §1
Staphylococcus aureus [21] = test: Bactericidal activity against Staphylococcus aureus 209PJC preincubated for 5 mins before addition of growth medium measured after 40 to 48 hrs
Staphylococcus aureus [22] = test: Bactericidal activity against methicillin-resistant Staphylococcus aureus KM 97-108 preincubated for 1 min before addition of growth medium measured after 40 to 48 hrs; procedure, shortened: as §1
Escherichia coli [23] = test: Bactericidal activity against Escherichia coli NIHJ JC-2 preincubated for 3 mins before addition of growth medium measured after 40 to 48 hrs
Staphylococcus aureus [24] = test: Bactericidal activity against Staphylococcus aureus 209PJC preincubated for 3 mins before addition of growth medium measured after 40 to 48 hrs
Pseudomonas aeruginosa [25] = test: Bactericidal activity against Pseudomonas aeruginosa 12 preincubated for 3 mins before addition of growth medium measured after 40 to 48 hrs
Staphylococcus aureus [26] = test: Antibacterial activity against methicillin-resistant Staphylococcus aureus 97-115 after 24 hrs
Procedure, shortened: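 Read-out is the minimal inhibitory concentration (MIC), taken after 24 h incubation with the test organism.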

Escherichia coli [27] = test: Antibacterial activity against Escherichia coli NIHJ JC-2 after 24 hrs; procedure, shortened: as §2
Staphylococcus aureus [28] = test: Bactericidal activity against methicillin-resistant Staphylococcus aureus 97-53 preincubated for 3 mins before addition of growth medium measured after 40 to 48 hrs; procedure, shortened: as §1

Row | Structure (SMILES) | MBC (Staphylococcus aureus [1]) [µg/mL] | MIC (Pseudomonas aeruginosa [2]) [µg/mL] | MBC (Staphylococcus aureus [3]) [µg/mL] | MBC (Staphylococcus aureus [4]) [µg/mL] | MIC (Staphylococcus aureus [5]) [µg/mL] | MBC (Escherichia coli [6]) [µg/mL] | MBC (Staphylococcus aureus [7]) [µg/mL] | MBC (Pseudomonas aeruginosa [8]) [µg/mL] | MBC (Pseudomonas aeruginosa [9]) [µg/mL] | MBC (Pseudomonas aeruginosa [10]) [µg/mL] | MBC (Staphylococcus aureus [11]) [µg/mL] | MBC (Staphylococcus aureus [12]) [µg/mL] | MBC (Enterococcus [13]) [µg/mL] | MBC (Escherichia coli [15]) [µg/mL] | MBC (Pseudomonas aeruginosa [19]) [µg/mL] | MBC (Staphylococcus aureus [21]) [µg/mL] | MBC (Escherichia coli [23]) [µg/mL] | MBC (Staphylococcus aureus [24]) [µg/mL] | MIC (Staphylococcus aureus [26]) [µg/mL] | MIC (Escherichia coli [27]) [µg/mL] | also measured
1 | CC(=O)O.CCCCCCCCNC1=NC(C)(C)NC(NCc2ccc(C)cc2)=N1 | 25 | 12.5 | 50 | 25 | 0.4 | 12.5 | 12.5 | 3.1 | 6.3 | 6.3 | 6.3 | 25 | 25 | 6.3 | 12.5 | 3.1 | 6.3 | 3.1 | 0.4 | 12.5 | MBC (Staphylococcus aureus [14]): 50 µg/mL; MBC (Staphylococcus aureus [16]): 25 µg/mL; MBC (Pseudomonas aeruginosa [17]): 3.1 µg/mL; MBC (Enterococcus [18]): 12.5 µg/mL; MBC (Enterococcus [20]): 25 µg/mL; MBC (Staphylococcus aureus [22]): 50 µg/mL; MBC (Pseudomonas aeruginosa [25]): 6.3 µg/mL; MBC (Staphylococcus aureus [28]): 50 µg/mL
2 | N=C(NCCCCCCNC(=N)NC(=N)Nc1ccc(Cl)cc1)NC(=N)Nc1ccc(Cl)cc1.O=C(O)[C@H](O)[C@@H](O)[C@H](O)[C@H](O)CO | 1000 | 50 | 500 | 250 | 0.2 | 62.5 | 125 | > 500 | 125 | > 500 | 62.5 | 250 | > 1000 | 15.6 | > 500 | 62.5 | 31.3 | 62.5 | 3.1 | 1.6 | MBC (Staphylococcus aureus [14]): 500 µg/mL; MBC (Staphylococcus aureus [16]): 500 µg/mL; MBC (Pseudomonas aeruginosa [17]): 31.3 µg/mL; MBC (Enterococcus [18]): > 1000 µg/mL; MBC (Enterococcus [20]): > 1000 µg/mL; MBC (Staphylococcus aureus [22]): 500 µg/mL; MBC (Pseudomonas aeruginosa [25]): 31.3 µg/mL; MBC (Staphylococcus aureus [28]): 250 µg/mL
3 | CC(=O)O.CCCCCCCCNC1=NC(C)(C)NC(NCCCCCC)=N1 | 12.5 | 50 | 25 | 25 | 0.8 | 12.5 | 6.3 | 1.6 | 3.1 | 3.1 | 12.5 | 6.3 | 25 | 6.3 | 6.3 | 6.3 | 6.3 | 6.3 | 0.8 | 12.5 | MBC (Staphylococcus aureus [14]): 50 µg/mL; MBC (Staphylococcus aureus [16]): 25 µg/mL; MBC (Pseudomonas aeruginosa [17]): 1.6 µg/mL; MBC (Enterococcus [18]): 12.5 µg/mL; MBC (Enterococcus [20]): 25 µg/mL; MBC (Staphylococcus aureus [22]): 50 µg/mL; MBC (Pseudomonas aeruginosa [25]): 3.1 µg/mL; MBC (Staphylococcus aureus [28]): 25 µg/mL
4 | CC(=O)O.CCCCCCCCCNC1=NC(C)(C)NC(NCc2ccccc2)=N1 | 12.5 | 12.5 |  |  | 0.8 | 6.3 | 6.3 | 3.1 |  | 3.1 | 12.5 | 6.3 |  | 3.1 | 6.3 | 6.3 | 6.3 | 6.3 | 1.6 | 12.5 | 
5 | CC(=O)O.CCCCCCCCNC1=NC(C)(C)NC(NCCCC)=N1 | 25 | 50 |  |  | 1.6 | 50 | 12.5 | 12.5 |  | 25 | 25 | 12.5 |  | 12.5 | 50 | 6.3 | 25 | 12.5 | 3.1 | 25 | 
6 | CC(=O)O.CCCCCCCCNC1=NC(C)(C)NC(NCc2ccccc2Cl)=N1 | 12.5 | 25 |  |  | 0.8 | 3.1 | 6.3 | 1.6 |  | 3.1 | 12.5 | 6.3 |  | 1.6 | 6.3 | 6.3 | 3.1 | 6.3 | 0.8 | 25 | 

From ChEMBL document CHEMBL1143313, “Synthesis of novel 4,6-di(substituted)amino-1,2-dihydro-1,3,5-triazine derivatives as topical antiseptic agents” (2009)
